Screens as filed in PubChem.
KCNK3 inh: human KCNK3 channel inhibition, primary screen. O14649. CHO-KCNK3 thallium flux, FluxOR fluorescence; hits give low values. B-score at 10 µM. hit rate 0.84% among 340,000;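 active = B-score under library mean minus 4 SD, starting fluorescence ratio at most library mean plus 5 SD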;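 note: more negative B-score means stronger inhibition of thallium flux through KCNK3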
KCNK9 inh: blocks the human KCNK9 two-pore domain potassium channel; hit rate 1.2% among 310,000; HEK293 KCNK9, FluxOR thallium flux fluorescence; hits give low values; B-score at 10 µM;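 active = ratio B-score over 3 SD below the library mean, with starting fluorescence within 5 SD of its mean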;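 note: negative B-score means less thallium flux so channel inhibition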
KCC2 mod: modulates chloride dependent transport by human KCC2; Q9H2X9; KCC2 cells, thallium flux FluoZin-2 fluorescence; B-score of Tl+ flux slope (higher = more flux/activation; lower = inhibition) at 10 µM; hit rate 2.2% among 190,000;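 active = thallium flux slope and its plate-corrected score both differing from the plate sample mean at a set confidence after two filtering rounds, in either direction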;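 note: slope of fluorescence scaled to starting intensity during 10 to 20 s after thallium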
hERG protect: shields human hERG channel from block by proarrhythmic agents. Q12809. CHO-hERG, FluxOR thallium flux, dofetilide IC70 present. activation (rescue from dofetilide block), less the hit threshold, % at 10 µM. hit rate 0.51% among 310,000;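 active = activation above the mean of controls blocked by dofetilide plus 5 SD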;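 note: thallium influx through hERG after potassium depolarization seen as dye fluorescence rise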
KCNQ1 act: human KCNQ1 channel potentiation or activation; P51787; CHO-K1 KCNQ1, thallium flux FluxOR fluorescence; hits give high values; B-score at 10 µM; hit rate 0.35% among 310,000; AID 2648;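 active = fluorescence ratio B-score, a plate-corrected score, at least three library SD, with initial intensity B-score within 5 SD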
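System: CHO-K1 cells stably expressing KCNQ1 / Medium: assay buffer for compound exposure, DMSO matched across wells / Reagent: thallium- and potassium-containing depolarizing buffer / Compound: one concentration, matched DMSO / Incubation: 20 min compound pretreatment at room temperature / Measured by: kinetic FluxOR fluorescence, 10 s baseline plus 110 s post-stimulus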
KCNQ1 block: human KCNQ1 channel inhibition; CHO-K1 KCNQ1, FluxOR thallium flux fluorescence; hits give high values; B-score at 10 µM; hit rate 1.3% among 310,000;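 active = compounds whose thallium flux B-score, printed positive for inhibition, exceeds three library SD while starting fluorescence stays within three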;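 note: channel opened by potassium depolarization with thallium stimulus after 20 min compound exposure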
KCNK3 inh conf: confirmation of human KCNK3 two-pore domain potassium channel inhibitors; hit rate 99% among 2,400; AID 651638; ratio percent of control, % at 10 µM; CHO-KCNK3 thallium flux, FluxOR fluorescence; 0% buffer, 100% carvedilol maximal block; shares compounds with KCNK3 inh;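 active = ratio percent of control, averaged over triplicates, above buffer control mean plus 5 SD, cut at about 64% in these data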;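 note: ratio is the fluorescence rise from min to max over baseline after thallium stimulus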
KCNK3 noninduced: KCNK3 inhibitor counter-screen hit in non-induced cells | shares compounds with KCNK3 inh | AID 651747 | thallium flux ratio (lower = more inhibition) at 10 µM | hit rate 40% among 2,400 | non-induced KCNK3 parental cells, FluxOR thallium flux; hits give low values;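 active = thallium flux ratio, averaged over three wells, more than 5 SD below the buffer control mean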;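 note: host cells are CHO cells without KCNK3 induction; ratio is peak minus trough fluorescence over baseline then normalized to buffer controls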
* hit, by the source's call; i = inactive; · = no result given. Compounds with a hit are over-represented: about 4.1% of the library has one in this group of screens.

SMILES | KCNK3 inh | KCNK9 inh | KCC2 mod | hERG protect | KCNQ1 act | KCNQ1 block | KCNK3 inh conf | KCNK3 noninduced
Cc1ccc(CN2CCN(/N=C/c3ccc(Cl)c([N+](=O)[O-])c3)CC2)cc1 | -8.7* | i | -1 | -1 | i | i | 121* | i
CCN1C(=O)c2cccc3c(S(=O)(=O)N(C(C)=O)c4ccc(OC(C)=O)cc4)ccc1c23 | i | · | · | · | · | · | · | ·
COc1ccc(C2NN=C(c3ccc(C)cc3)S2)cc1 (centres undefined) | i | i | · | -4 | i | i | · | ·
Cc1cccc(NS(=O)(=O)c2c(C)noc2C)c1 | i | i | -0.37 | -4 | i | i | · | ·
Cc1ccc(C)c(-c2cc(C(=O)Nc3cccnc3)c3ccccc3n2)c1 | -12* | -8* | · | -9 | i | 6* | 125* | 0.12*
CCN=C(NCC)SC1CC(=O)N(c2ccccc2)C1=O (centres undefined) | i | i | 0.35 | -30 | i | i | · | ·
O=C(Nc1ccc(Br)c(C(F)(F)F)c1)c1ccc(C(F)(F)F)cc1 | -10* | i | -0.016 | -23 | i | 12* | 119* | 0.1*
CN(CC(=O)Nc1ccc(OC(F)(F)F)cc1)C(=O)c1ccccc1SCC(=O)N1CCCC1 | i | · | · | · | · | · | · | ·
N#CCC(=O)Nc1ccc(C(=O)OCC(=O)NC(=O)NCc2ccco2)cc1 | i | · | · | · | · | · | · | ·
COCCOC(=O)c1c(C)oc2ccc(OC(=O)c3c(OC)cccc3OC)cc12 | -10* | i | -1.2 | -3 | i | i | 104* | i
O=C(Nc1nc(-c2ccc3c(c2)OCO3)cs1)C1COc2ccccc2O1 (centres undefined) | -11* | i | 2.8 | -15 | i | i | 109* | i
COc1ccc(Cl)cc1NC(=O)N1CCN(c2ccccc2OC)CC1 | -11* | i | -0.45 | -13 | i | i | 82* | i
CCCN1C(=O)/C(=C\C=C2/C=CN(CC)c3ccccc32)SC1=S | i | i | 0.61 | -14 | i | i | · | ·
CCN(c1cccc(C)c1)S(=O)(=O)c1ccc(-c2cc(C)no2)s1 | -8.8* | i | · | -9 | i | i | 103* | i
FC(F)(F)C1=Nc2cccc3cccc(c23)N1 | -13* | · | · | · | · | · | 127* | 0.11*
NC(N)=NCCCS(=O)(=O)Nc1ccc(Nc2c3ccccc3nc3cc([N+](=O)[O-])ccc23)cc1 | i | · | · | · | · | · | · | ·
CCCN1CCN(C(=O)CCc2nnc3ccc(N4CCN(c5cccc(OC)c5)CC4)nn23)CC1 | i | i | · | -10 | i | i | · | ·
CCc1sc(N(C(=O)Cc2ccccc2)c2ccccc2)nc1-c1ccccc1 | i | i | 0.065 | -13 | i | i | · | ·
Cc1cccc(CNC(=O)C2CCC(=O)N(C3CC3)C2)c1 (centres undefined) | i | i | · | -2 | i | i | · | ·
O=C(NC12CC3CC(CC(C3)C1)C2)N1CCN(c2nc(-c3ccccc3)cs2)CC1 | i | -6.7* | -1 | -6 | i | i | 104* | i
CC(=O)c1ccc(S(=O)(=O)N2CCN(C(C)C(=O)N(C)Cc3ccccc3)CC2)cc1 (centres undefined) | i | · | · | · | · | · | · | ·
COc1ccccc1OCCCn1c(C)c(C#N)c2ccccc21 | -10* | i | · | -9 | i | i | 119* | 0.16*
Cc1ccc(C)c(C(=O)N(Cc2nc(-c3ccc(Cl)cc3)no2)C(C)C)c1 | -8.8* | i | 0.11 | -10 | i | i | 115* | i
Clc1ccccc1/C=C/C=N/Nc1nc(N2CCOCC2)nc(N2CCOCC2)n1 | -10* | i | · | -19 | i | i | 94* | i
COc1ccc(Nc2nc(-c3cccs3)cs2)c(OC)c1 | i | i | · | -14 | i | i | · | ·
SMILES | KCNK3 inh | KCNK9 inh | KCC2 mod | hERG protect | KCNQ1 act | KCNQ1 block | KCNK3 inh conf | KCNK3 noninduced
Cc1cc(/C=C(\C#N)C(=O)OCC(=O)NC(=O)NC(C)(C)C)c(C)n1CCC(C)C | -8.7* | i | -0.18 | -3 | i | i | 125* | i
Cc1ccc(CN2CCS(=O)(=O)CC2)cc1 | i | i | 0.053 | -5 | i | i | · | ·
CC1=C(C(=O)Nc2cccc(C(=O)NC3CCCC(C)C3C)c2)SCCO1 (centres undefined) | -9.3* | i | · | -11 | i | i | 97* | i
CC(C)CCNCC(O)CON=C1c2ccccc2-c2ccccc21 (centres undefined) | -8.8* | i | 1.6 | -22 | i | i | 104* | i
COc1ccccc1NC(=O)COC(=O)CCC1CCCC1 | i | · | · | · | · | · | · | ·
COc1ccc(CN(C)CC(=O)Nc2cccc3ccccc23)cc1F | -11* | i | · | -14 | i | i | 91* | i
CCOC(=O)N1CCN(Cc2cc(=O)oc3ccc4ccccc4c23)CC1 | i | i | -0.1 | -7 | i | i | · | ·
COCCN(C(=O)CSc1nnc(-c2ccco2)n1C)c1c(N)n(CC(C)C)c(=O)[nH]c1=O | i | · | · | · | · | · | · | ·
C=CCSc1nnc(NC(=O)c2nc(SCC)ncc2Cl)s1 | i | i | · | -5 | i | i | · | ·
CN(c1ccccc1)S(=O)(=O)c1cccc(NC(=O)c2ccc3ncsc3c2)c1 | -9.5* | -7.1* | · | -14 | i | i | 130* | 0.14*
COC(=O)/C(C#N)=C/c1c[nH]c2ccccc12 | i | i | -1.8 | -7 | i | i | · | ·
COc1ccc2occ(C(=O)c3ccc(N)cc3)c2c1 | i | i | · | -11 | i | i | · | ·
Cc1ccc(NC(=O)CSc2ncccn2)cc1S(=O)(=O)N1CCOCC1 | i | · | · | · | · | · | · | ·
COc1ccc2c(c1)C(SCC(=O)NCCc1ccc(Cl)cc1)CC(C)(C)O2 (centres undefined) | -9* | i | -2.8 | -13 | i | i | 78* | i
COC(=O)C1=C(C)N=C2SCCC(=O)N2C1c1ccc(C(=O)OC)cc1 (centres undefined) | -8.9* | i | 0.56 | -10 | i | i | 78* | 0.15*
CCOC(=O)/C(C#N)=N/Nc1ccccc1C(=O)O | i | i | 0.0033 | -6 | i | i | · | ·
Clc1cccc(Cl)c1CN1CCN(c2ncccn2)CC1 | i | i | · | -6 | i | i | · | ·
O=[N+]([O-])c1cccc(-c2cc(-c3cc(Br)ccc3O)[nH]n2)c1 | i | i | · | -3 | i | i | · | ·
